Measured values taken from ChEMBL document CHEMBL5303300, “EUbOPEN Chemogenomics Library - Multiplex” (2023).
Several values for one entry are separate records, joined by “and”; a condition that tells them apart may be missing. Equal values may be shown once.

System: Fibroblast
Experiment: Multiplex assay against human fibroblast
Type: toxicity, cell-based
Conditions: number of replicates 2
Outline: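 Phenotypes for tubulin, mitochondrial mass and membrane permeability are expressed as per cents of healthy-nucleus cells. Cells were stained live at seeding with Hoechst33342, BioTracker Green Microtubule Cytoskeleton Dye, MitoTracker Red and Annexin V Alexa Fluor 680, then imaged after compound addition on a CQ1 microscope at 37°C and 5% CO2. Machine-learning gating in CellPathfinder separated Hoechst high-intensity objects from normal cells, divided normal cells by nuclear state (healthy, pyknosed, fragmented) and divided pyknosed cells into mitotic or apoptotic.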

[1] = 12 h, 1 µM, compound concentration 1 uM
[2] = 12 h, 10 µM, compound concentration 10 uM
[3] = 24 h, 1 µM, compound concentration 1 uM
[4] = 24 h, 10 µM, compound concentration 10 uM
[5] = 48 h, 1 µM, compound concentration 1 uM
[6] = 48 h, 10 µM, compound concentration 10 uM

## COC(=O)Nc1nc2c(s1)-c1c(c(-c3cccnc3)nn1-c1ccc(C3(N(C)C)CC3)cc1)CC2.Cl.Cl
[1]
  Population Apoptotic (%): 38% and 45%
  Population Fragmented Nuclei (%): 50% and 26%
  Population Healthy Nuclei (%): 40% and 52%
  Population Hoechst High Intensity Objects (%): 0%
  Population Membrane Permeable-Phenotype (%): 5% and 6%
  Population Mitochondria Different-Phenotype (%): 0%
  Population Mitotic Cells (%): 61% and 54%
  Population Normal (%): 99% and 100%
  Population Pyknosed Nuclei (%): 9% and 21%
  Population Tubulin-Different-Phenotype (%): 29% and 31%
  Total Cell Count: 378 and 219
[2]
  Population Apoptotic (%): 62% and 41%
  Population Fragmented Nuclei (%): 31% and 34%
  Population Healthy Nuclei (%): 55% and 57%
  Population Hoechst High Intensity Objects (%): 0%
  Population Membrane Permeable-Phenotype (%): 13% and 11%
  Population Mitochondria Different-Phenotype (%): 2% and 4%
  Population Mitotic Cells (%): 37% and 58%
  Population Normal (%): 100% and 99%
  Population Pyknosed Nuclei (%): 12% and 8%
  Population Tubulin-Different-Phenotype (%): 63% and 52%
  Total Cell Count: 218 and 427
[3]
  Population Apoptotic (%): 60% and 87%
  Population Fragmented Nuclei (%): 50% and 24%
  Population Healthy Nuclei (%): 42% and 60%
  Population Hoechst High Intensity Objects (%): 0%
  Population Membrane Permeable-Phenotype (%): 4%
  Population Mitochondria Different-Phenotype (%): 2% and 3%
  Population Normal (%): 99% and 100%
  Population Pyknosed Nuclei (%): 6% and 15%
  Population Tubulin-Different-Phenotype (%): 20% and 31%
  Total Cell Count: 350 and 202
[4]
  Population Apoptotic (%): 65% and 52%
  Population Fragmented Nuclei (%): 34% and 36%
  Population Healthy Nuclei (%): 55% and 57%
  Population Hoechst High Intensity Objects (%): 0%
  Population Membrane Permeable-Phenotype (%): 11% and 5%
  Population Mitochondria Different-Phenotype (%): 4% and 3%
  Population Mitotic Cells (%): 34% and 48%
  Population Normal (%): 100% and 99%
  Population Pyknosed Nuclei (%): 10% and 5%
  Population Tubulin-Different-Phenotype (%): 53% and 44%
  Total Cell Count: 225 and 437
[5]
  Population Apoptotic (%): 52% and 74%
  Population Fragmented Nuclei (%): 51% and 29%
  Population Healthy Nuclei (%): 43% and 56%
  Population Hoechst High Intensity Objects (%): 0%
  Population Membrane Permeable-Phenotype (%): 6% and 5%
  Population Mitochondria Different-Phenotype (%): 2% and 0%
  Population Mitotic Cells (%): 47% and 25%
  Population Normal (%): 99% and 100%
  Population Pyknosed Nuclei (%): 5% and 13%
  Population Tubulin-Different-Phenotype (%): 12% and 21%
  Total Cell Count: 339 and 195
[6]
  Population Apoptotic (%): 57% and 73%
  Population Fragmented Nuclei (%): 38% and 39%
  Population Healthy Nuclei (%): 58% and 53%
  Population Hoechst High Intensity Objects (%): 0%
  Population Membrane Permeable-Phenotype (%): 3% and 0%
  Population Mitochondria Different-Phenotype (%): 3% and 1%
  Population Mitotic Cells (%): 42% and 26%
  Population Normal (%): 100% and 99%
  Population Pyknosed Nuclei (%): 3% and 6%
  Population Tubulin-Different-Phenotype (%): 42% and 17%
  Total Cell Count: 223 and 418

## O=C1NC(=O)C(c2ccccc2[N+](=O)[O-])=C1Nc1ccc(O)c(Cl)c1
[1]
  Population Fragmented Nuclei (%): 10% and 18%
  Population Healthy Nuclei (%): 77% and 65%
  Population Hoechst High Intensity Objects (%): 0%
  Population Membrane Permeable-Phenotype (%): 3% and 7%
  Population Mitochondria Different-Phenotype (%): 1% and 0%
  Population Mitotic Cells (%): 87% and 53%
  Population Normal (%): 100% and 99%
  Population Pyknosed Nuclei (%): 11% and 16%
  Population Tubulin-Different-Phenotype (%): 4% and 9%
[2]
  Population Apoptotic (%): 46% and 47%
  Population Fragmented Nuclei (%): 8% and 12%
  Population Healthy Nuclei (%): 82% and 80%
  Population Hoechst High Intensity Objects (%): 0%
  Population Membrane Permeable-Phenotype (%): 1% and 2%
  Population Mitochondria Different-Phenotype (%): 0% and 1%
  Population Mitotic Cells (%): 53% and 52%
  Population Normal (%): 100%
  Population Pyknosed Nuclei (%): 9% and 7%
  Population Tubulin-Different-Phenotype (%): 6% and 5%
[3]
  Population Apoptotic (%): 45% and 57%
  Population Fragmented Nuclei (%): 10% and 17%
  Population Healthy Nuclei (%): 84% and 74%
  Population Hoechst High Intensity Objects (%): 0%
  Population Membrane Permeable-Phenotype (%): 2% and 4%
  Population Mitochondria Different-Phenotype (%): 0% and 1%
  Population Mitotic Cells (%): 54% and 42%
  Population Normal (%): 100%
  Population Pyknosed Nuclei (%): 5% and 8%
  Population Tubulin-Different-Phenotype (%): 5% and 7%
[4]
  Population Apoptotic (%): 40% and 37%
  Population Fragmented Nuclei (%): 12% and 11%
  Population Healthy Nuclei (%): 81% and 84%
  Population Hoechst High Intensity Objects (%): 0%
  Population Membrane Permeable-Phenotype (%): 2% and 3%
  Population Mitochondria Different-Phenotype (%): 0% and 1%
  Population Mitotic Cells (%): 60% and 62%
  Population Normal (%): 100%
  Population Pyknosed Nuclei (%): 6% and 3%
  Population Tubulin-Different-Phenotype (%): 7% and 2%
[5]
  Population Apoptotic (%): 35% and 46%
  Population Fragmented Nuclei (%): 12% and 19%
  Population Healthy Nuclei (%): 81% and 73%
  Population Hoechst High Intensity Objects (%): 0%
  Population Membrane Permeable-Phenotype (%): 1% and 2%
  Population Mitochondria Different-Phenotype (%): 0%
  Population Mitotic Cells (%): 64% and 53%
  Population Normal (%): 100%
  Population Pyknosed Nuclei (%): 6%
  Population Tubulin-Different-Phenotype (%): 3% and 2%
[6]
  Population Apoptotic (%): 33% and 75%
  Population Fragmented Nuclei (%): 6% and 11%
  Population Healthy Nuclei (%): 91% and 84%
  Population Hoechst High Intensity Objects (%): 0%
  Population Membrane Permeable-Phenotype (%): 3% and 0%
  Population Mitochondria Different-Phenotype (%): 0%
  Population Mitotic Cells (%): 66% and 25%
  Population Normal (%): 100%
  Population Pyknosed Nuclei (%): 1% and 3%
  Population Tubulin-Different-Phenotype (%): 7% and 1%
